High-throughput results: PubChem, several laboratories
Hck-Nef inh = inhibitors of human Hck kinase activated by Nef; AID 463187; inhibition, % at 20 µM; 220,000 tested, 0.68% active; P08631; Recombinant Hck-YEEI plus Nef, Z-Lyte FRET kinase assay;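 active = Hck-Nef kinase inhibition above about 50%, limit read from the data; inactive = inhibition below that limit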
RanGTP-Impb inh = disruptors of Ran-importin-beta complex formation – biochemical, FRET, CFP-Ran, YFP-importin-beta, homogeneous, primary screen. cell-free CFP-Ran/YFP-importin-beta FRET ratio. inhibition, % (test concentration not listed). 300,000 tested, 1.1% active. AID 2216;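 active = more than half of the replicate wells show a fall in the fluorescence ratio signal beyond about 16%, limit read from the data, passing the limit was not always enough; inconclusive = exactly half of the replicate wells pass the set limit; inactive = fewer than half of replicates pass the limit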
TbHK1 inh = T. brucei hexokinase 1 inhibition; recombinant TbHK1, G6PDH-coupled NADH A340; inhibition, % at 10 µM; 220,000 tested, 0.11% active; AID 1430;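 active = inhibition of 50% or more in the single-dose primary screen; inactive = inhibition below 50%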
Runt-CBFb FRET = inhibitors of human RUNX1 Runt domain binding to CBFb; Q01196+Q13951; Cerulean-Runt/Venus-CBFb FRET ratio 530/480, 1 h; inhibition, % at 20 µM; 220,000 tested, 0.46% active;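 active = inhibition over about 50% at 20 µM in the single-dose screen, limit read from the data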
Target sequence (Q01196 whole entry, looked up, the tested form may be a part): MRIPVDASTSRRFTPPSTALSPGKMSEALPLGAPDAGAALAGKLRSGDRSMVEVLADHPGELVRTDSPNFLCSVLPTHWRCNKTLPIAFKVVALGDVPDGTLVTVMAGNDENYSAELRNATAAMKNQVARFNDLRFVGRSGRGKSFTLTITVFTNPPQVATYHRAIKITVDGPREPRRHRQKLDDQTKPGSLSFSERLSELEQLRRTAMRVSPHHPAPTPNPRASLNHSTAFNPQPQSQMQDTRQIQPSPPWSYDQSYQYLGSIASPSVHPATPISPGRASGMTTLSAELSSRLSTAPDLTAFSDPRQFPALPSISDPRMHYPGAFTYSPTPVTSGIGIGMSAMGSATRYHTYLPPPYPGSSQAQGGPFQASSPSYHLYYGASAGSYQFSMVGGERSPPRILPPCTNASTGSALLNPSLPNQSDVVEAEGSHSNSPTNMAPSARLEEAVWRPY
Target sequence (Q13951 whole entry, looked up, the tested form may be a part): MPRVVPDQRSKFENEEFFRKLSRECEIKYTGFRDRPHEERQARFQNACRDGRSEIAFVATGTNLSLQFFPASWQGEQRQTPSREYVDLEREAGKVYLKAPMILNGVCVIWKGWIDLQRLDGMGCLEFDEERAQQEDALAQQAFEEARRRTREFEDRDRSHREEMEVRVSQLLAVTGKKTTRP
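Assay system: Cerulean-Runt domain / Medium: Tris 50 mM pH 7.5, KCl, K2SO4, 0.01% BSA / Timing: protein complex preformed 1 h, compound exposure 1 h, room temperature, dark / Measured by: FRET, excitation 422 nm, emission at 530 and 480 nm / Evaluation: loss of energy transfer signal / Control set: 5 µM unlabeled CBFb as full-inhibition high control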
Runt-SMMHC FRET = inhibitors of human RUNX1 Runt domain binding to CBFb-SMMHC. Q01196+Q13951. Cerulean-Runt/Venus-CBFb-SMMHC FRET ratio 530/480, 1 h. inhibition, % at 20 µM. 220,000 tested, 0.74% active. AID 1434;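 active = mean inhibition across duplicate retests at 20 µM reaching about 50%, limit read from the data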;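 note: inhibitors lower the FRET ratio by blocking Runt binding to CBFb-SMMHC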
YIC FRET counter = counter-screen YIC FRET for RanGTP-importin-beta inhibitors; shares compounds with RanGTP-Impb inh; Purified YIC probe, intramolecular FRET ratio YFP/CFP; IC50, µM; 1,000 tested, 40% active; AID 435026;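 active = fitted half-maximal inhibitory concentration no more than tenfold above the top dose tested; inconclusive = flat fit with 30 to 70% activity, or poor fit; inactive = half-maximal concentration beyond tenfold above the top dose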
Numbers stand for hits; . = inactive; ? = inconclusive; / = no result shown. Only some compounds are listed: those with a hit (about 1.9% of all), similar ones and a draw of the others.

SMILES	Hck-Nef inh	RanGTP-Impb inh	TbHK1 inh	Runt-CBFb FRET	Runt-SMMHC FRET	YIC FRET counter
O=C(Oc1ccc2ccc(=O)oc2c1)c1ccccc1	/	.	/	/	/	/
CN(C)C(CNC(=O)c1cc(S(=O)(=O)N(C)Cc2ccccc2)ccc1Cl)c1ccco1 (centres undefined)	/	.	/	/	/	/
Cc1ccc(-c2oc3ccccc3c(=O)c2O)cc1	.	22	.	.	.	17
CC(C)c1cc2c(c(O)c1O)[C@@]13CCCC(C)(C)C1CC2OC3=O (some centres undefined)	/	.	/	/	/	/
COC(=O)c1c(NC(NC(=O)c2ccccc2)(C(F)(F)F)C(F)(F)F)sc2c1CCN(C)C2	.	48	.	.	.	40
CCC(c1nnnn1C1CCCC1)N1CCC(C(N)=O)CC1 (centres undefined)	.	16	.	.	.	.
Cc1ccc2cc(S(=O)(=O)NCCC(=O)O)ccc2c1	.	?	.	.	.	/
CCS(=O)(=O)C1=NN2C(=N)/C(=C\c3ccc(OC(=O)c4ccco4)c(Br)c3)C(=O)N=C2S1	/	.	/	/	/	/
O=C(NCCN1CCOCC1)c1c(O)nc2ccccn2c1=O	/	.	/	/	/	/
CCOc1ccccc1OCCOc1ccccc1CC	.	.	.	.	.	/
COc1ccc(-n2c(N)c(C(=O)NCc3ccco3)c3nc4ccccc4nc32)cc1OC	.	17	.	.	.	33
CCOC(=O)c1c(NC(=O)C2CCCCC2)sc2c1CCN(CC)C2	/	20	/	/	/	.
COc1ccc(S(=O)Cc2ccc(C(=O)NC3CC3)o2)cc1 (centres undefined)	/	39	/	/	/	.
Cc1ccccc1NC(=O)/C(C#N)=C\c1cn(CC(=O)O)c2ccccc12	.	20	.	/	/	51
O=c1oc(-c2cccs2)nc2scc(-c3cccs3)c12	.	.	.	.	.	/
COc1cccc(-c2coc3c(C)c4oc(=O)c(CCC(=O)O)c(C)c4cc23)c1	/	.	/	/	/	/
COc1ccccc1N/N=C/c1c(CO)cnc(C)c1O	.	.	.	.	.	/
Oc1c(C(Nc2nc3ccccc3s2)c2ccco2)ccc2cccnc12 (centres undefined)	.	22	.	.	.	.
CCOC(=O)C1CCCN(C(=O)Cn2c(=O)c3cccn3c3cccnc32)C1 (centres undefined)	/	.	/	/	/	/
CCOc1ccc(CCNS(=O)(=O)c2ccc3c(c2)N(C(C)=O)CCO3)cc1OCC	/	.	/	/	/	/
CCc1ccc(CN2CCC(Oc3ccc(C(=O)N4CCCC4)cc3)CC2)cc1	/	.	/	/	/	/
COc1ccc(/C=C/C(=O)NC2CCCCCCC2)cc1S(=O)(=O)N1CCOCC1	.	.	.	.	.	/
CCSc1nnc(-c2cc(Br)ccc2N=Cc2c(C)[nH]n(-c3ccccc3)c2=O)c(=O)[nH]1	.	18	.	.	.	.
Nc1c(C(=O)NC2CCCC2)c2nc3ccccc3nc2n1/N=C/c1ccco1	.	26	.	.	.	9.5
O=Nc1ccc(NOC(=O)c2ccccc2)cc1	.	.	.	.	.	/
SMILES	Hck-Nef inh	RanGTP-Impb inh	TbHK1 inh	Runt-CBFb FRET	Runt-SMMHC FRET	YIC FRET counter
COc1cc(C(=O)NCCCNc2nc3cc(C)cc(C)c3cc2C#N)cc(OC)c1OC	.	21	.	/	73	28
Cc1ccc(N2C(=O)CC(Sc3nc4ccccc4o3)C2=O)cc1Cl (centres undefined)	.	.	.	.	.	/
COc1ccc(CCNC(=O)CCc2ccsc2)cc1OC	/	.	/	/	/	/
CC1=C(C(=O)OC(C)C)C(c2cccnc2)C2=C(CC(C)(C)CC2=O)N1 (centres undefined)	.	19	.	77	102	23
O=C(NCc1ccccc1Cl)c1nnc(CS(=O)(=O)c2ccccc2)o1	/	.	/	/	/	/
CC(C)(C)NC(=O)c1cc(-c2ccc3c(c2)OCO3)nc2ccccc12	/	.	/	/	/	/
Cc1cccc(NC(=O)c2cc(S(=O)(=O)N(C)c3ccc(F)cc3)ccc2Cl)n1	/	20	/	/	/	.
COc1ccc(C(=O)/C=C/Nc2cccc(C)n2)cc1OC	.	20	.	.	.	26
COc1ccc(C2NC(C(=O)O)Cc3c2[nH]c2ccccc32)cc1CN1CCN(c2ccc(F)cc2)CC1 (centres undefined)	.	24	.	.	.	8.6
CC(C)c1ccc(CN2CCC(Oc3ccc(C(=O)N4CCCC4)cc3)CC2)cc1	/	21	/	/	/	.
Clc1cccc(-c2ccc(C=Nc3ccc(N4CCOCC4)cc3)o2)c1Cl	.	23	.	.	.	.
N#Cc1c(N)nc2c(c1-c1ccccc1)CCC2	.	29	.	.	.	9.8
COc1ccc(-c2c(NC(C)=O)n(C)c3ccccc3c2=O)cc1	.	.	.	.	.	/
N#Cc1cc2c(ccc3ccccc32)oc1=O	.	38	.	85	.	.
O=C(O)C1Cc2ccccc2CN1C(=O)CCl (centres undefined)	.	.	.	.	.	/
COc1ccc(C(=O)NCC(=O)N2CCN(C(=O)c3ccco3)CC2)cc1	/	.	/	/	/	/
Cc1ccc(S(=O)(=O)/C(C#N)=C/c2c(N3CCCCC3)nc3ccccn3c2=O)cc1	.	.	.	.	.	/
Cc1ccc(C(=O)Nc2ncc(Cc3ccc(F)cc3)s2)o1	.	28	.	.	.	.
CC(C)CN(C(=O)CN1CCN(c2ccccc2F)CC1)c1c(N)n(CC(C)C)c(=O)[nH]c1=O	.	.	.	.	.	/
CCCCn1c(=O)cc(C)n(-c2ccccc2)c1=O	/	.	/	/	/	/
C/C(=N\OCC(=O)OCC(=O)NC(=O)c1ccccc1)c1ccc2c(c1)OCO2	/	17	/	/	/	.
CC(C)CN1CCC(=O)N(CCSc2ccc(Br)cc2)CC1	.	.	.	.	.	/
Cc1ccc(S(=O)(=O)N(C)Cc2ccc(C(=O)N/N=C3\CC(=O)CC(C)(C)C3)cc2)cc1	.	19	.	.	.	.
Cc1ccc(S(=O)(=O)c2c(N)n(NC(=O)c3ccco3)c3nc4ccccc4nc23)cc1	.	/	.	.	.	/
COc1cc2c(cc1OC)n(CC(=O)NC1CCCCCC1)n1c(C)cc(=O)nc21	/	.	/	/	/	/
SMILES	Hck-Nef inh	RanGTP-Impb inh	TbHK1 inh	Runt-CBFb FRET	Runt-SMMHC FRET	YIC FRET counter
NS(=O)(=O)c1ccc(-c2ccc(/C=C3\NC(=S)NC3=O)o2)cc1	/	.	/	/	/	/
CCN(CC)S(=O)(=O)c1ccc(NC(=O)c2ccc(Sc3nncn3C)c([N+](=O)[O-])c2)cc1	.	23	.	.	.	.
O=C(N/N=C/c1ccc(-c2ccccc2Cl)o1)c1ccccc1	.	21	.	.	.	.
COc1ccc(OC)c(N(CC(=O)O)S(=O)(=O)c2ccc(OC)c(OC)c2)c1	.	21	.	.	.	.
CC1Cc2cc(/C(O)=C3/C(=O)C(=O)N(Cc4ccncc4)C3c3ccc(N(C)C)cc3)ccc2O1 (centres undefined)	/	22	/	/	/	.
N#CCCN(C(=O)Nc1ccc(Cl)cc1)c1ccccc1	.	96	.	.	.	.
CCOC(=O)c1[nH]c(C)c(C(=O)N(C)Cc2ccccc2)c1C	.	25	.	.	.	.
